Assay results: ChEMBL document CHEMBL1129624, “10-substituted 11-oxygenated (R)-aporphines: synthesis, pharmacology, and modeling of 5-HT1A receptor interactions” (J Med Chem, 1996)

How the values were obtained:
[1] = molecular target: T1, 5-hydroxytryptamine receptor 1A (Rattus norvegicus, UniProt P19327); test: In vitro affinity at 5-hydroxytryptamine 1A receptor of rat hippocampus by [3H]8-OH-DPAT displacement.; format: tissue-based
T1 sequence (P19327 whole entry): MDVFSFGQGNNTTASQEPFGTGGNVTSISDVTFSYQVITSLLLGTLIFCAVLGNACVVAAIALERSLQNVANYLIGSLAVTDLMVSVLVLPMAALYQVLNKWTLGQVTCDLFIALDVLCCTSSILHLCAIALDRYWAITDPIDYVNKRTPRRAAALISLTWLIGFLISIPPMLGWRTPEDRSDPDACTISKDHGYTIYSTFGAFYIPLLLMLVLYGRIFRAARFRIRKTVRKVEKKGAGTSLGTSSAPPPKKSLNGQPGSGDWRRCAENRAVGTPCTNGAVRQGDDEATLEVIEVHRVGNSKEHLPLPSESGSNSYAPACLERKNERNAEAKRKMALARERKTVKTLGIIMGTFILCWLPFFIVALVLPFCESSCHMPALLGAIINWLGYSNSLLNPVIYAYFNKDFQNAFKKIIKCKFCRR
Method in brief: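 Incubation in 50 mM Tris–HCl pH 7.4 containing 2.0 mM CaCl2, 1.0 mM MgCl2, 1.0 mM MnCl2 and 5.7 mM ascorbic acid, 45 min at 37 °C. Nonspecific binding defined with 100 μM 5-HT·HCl. Otherwise run as in an earlier report.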

D(1A) dopamine receptor [2] = molecular target: T2, D(1A) dopamine receptor (Rattus norvegicus, UniProt P18901); test: In vitro affinity at Dopamine receptor D1 of rat striatum by [3H]SCH-23390 displacement.; format: tissue-based
T2 sequence (P18901 whole entry): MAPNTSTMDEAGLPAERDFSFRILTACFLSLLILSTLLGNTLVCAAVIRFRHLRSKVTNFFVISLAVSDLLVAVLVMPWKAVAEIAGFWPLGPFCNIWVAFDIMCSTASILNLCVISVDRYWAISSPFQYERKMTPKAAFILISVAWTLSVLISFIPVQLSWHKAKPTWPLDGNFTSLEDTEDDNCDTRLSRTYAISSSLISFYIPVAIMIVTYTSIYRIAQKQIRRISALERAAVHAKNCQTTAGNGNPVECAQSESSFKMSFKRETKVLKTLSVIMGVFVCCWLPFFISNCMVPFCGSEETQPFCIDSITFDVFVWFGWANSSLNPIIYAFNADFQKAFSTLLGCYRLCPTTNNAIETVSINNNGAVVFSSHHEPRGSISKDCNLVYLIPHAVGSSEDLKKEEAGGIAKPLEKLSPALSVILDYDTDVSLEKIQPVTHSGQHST

D(2) dopamine receptor [3] = molecular target: T3, D(2) dopamine receptor (Homo sapiens, UniProt P14416); test: In vitro affinity at human cloned Dopamine receptor D2A by [3H]-raclopride displacement.
T3 sequence (P14416 whole entry): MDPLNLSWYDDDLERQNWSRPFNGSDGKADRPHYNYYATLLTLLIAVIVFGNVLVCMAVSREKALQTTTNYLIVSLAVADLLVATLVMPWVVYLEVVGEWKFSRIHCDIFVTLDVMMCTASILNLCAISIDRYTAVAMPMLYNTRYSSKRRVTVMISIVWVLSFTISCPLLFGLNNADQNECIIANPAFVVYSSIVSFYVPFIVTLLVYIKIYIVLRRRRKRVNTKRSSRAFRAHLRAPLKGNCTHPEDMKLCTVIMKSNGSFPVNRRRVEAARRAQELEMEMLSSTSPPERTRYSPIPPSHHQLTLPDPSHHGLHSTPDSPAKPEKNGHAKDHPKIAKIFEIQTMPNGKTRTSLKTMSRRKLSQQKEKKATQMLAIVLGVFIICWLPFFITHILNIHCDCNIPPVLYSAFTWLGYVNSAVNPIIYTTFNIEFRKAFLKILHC

Rattus norvegicus [4] = test: In vivo effect on 5-hydroxytryptophan (5-HTP) accumulation following decarboxylase inhibition was investigated on striatum of reserpine-pretreated rats.; format: functional
Method in brief: (§1)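 Rats pretreated with reserpine (5 mg/kg sc) 18–20 h before. Single sc doses of test agent in saline, sometimes with a few drops of glacial HOAc. Decarboxylase then blocked with NSD1015 (117 mg/kg sc). DOPA and 5-HTP measured in dissected brain regions by HPLC with electrochemical detection. Values given as percent of saline controls, n = 2–4. Statistics by one-way ANOVA with Fisher's PLSD.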

Rattus norvegicus [5] = test: In vivo effect on 5-hydroxytryptophan (5-HTP) accumulation following decarboxylase inhibition was tested on limbic forebrain of reserpine-pretreated rats.; format: functional, Limbic system; method in brief: as §1
Rattus norvegicus [6] = test: In vivo effects of single doses on dihydroxyphenylalanine (DOPA) accumulation following decarboxylase inhibition was investigated on limbic forebrain of reserpine-pretreated rats.; format: functional, Limbic system; method in brief: as §1
Rattus norvegicus [7] = test: In vivo effects on 5-hydroxytryptophan (5-HTP) accumulation following decarboxylase inhibition was tested on cortex of reserpine-pretreated rats.; format: functional; method in brief: as §1
Rattus norvegicus [8] = test: In vivo effects on dihydroxyphenylalanine (DOPA) accumulation following decarboxylase inhibition was tested on cortex of reserpine-pretreated rats; format: functional; method in brief: as §1
Rattus norvegicus [9] = test: In vivo effects on dihydroxyphenylalanine (DOPA) accumulation following decarboxylase inhibition was tested on striatum of reserpine-pretreated rats.; format: functional; method in brief: as §1
D(2) dopamine receptor [10] = molecular target: T3, D(2) dopamine receptor; test: In vitro affinity at human cloned Dopamine receptor D2A by [3H]raclopride displacement.
D(1A) dopamine receptor [11] = molecular target: T2, D(1A) dopamine receptor; test: In vitro affinity at Dopamine receptor D1 of rat striatum by [3H]SCH-23,390 displacement.; format: tissue-based
Rattus norvegicus [12] = test: In vivo effect on dihydroxyphenylalanine (DOPA) accumulation following decarboxylase inhibition was tested on cortex of reserpine-pretreated rats; format: functional; method in brief: as §1
Rattus norvegicus [13] = test: In vivo effect on dihydroxyphenylalanine (DOPA) accumulation following decarboxylase inhibition was tested on striatum of reserpine-pretreated rats.; format: functional; method in brief: as §1

| SMILES | Ki [1] [µM] | Ki (D(1A) dopamine receptor [2]) [µM] | Ki (D(2) dopamine receptor [3]) [µM] | other results |
| --- | --- | --- | --- | --- |
| CCc1ccc2c(c1O)-c1cccc3c1[C@@H](C2)N(C)CC3 | 0.0092 | 0.782 | 2.05 |  |
| Cc1ccc2c(c1O)-c1cccc3c1[C@@H](C2)NCC3 | 0.0032 | 23.8 | > 10 | Accumulation (Rattus norvegicus [4]): 47; Accumulation (Rattus norvegicus [5]): 37; Accumulation (Rattus norvegicus [6]): 85; Accumulation (Rattus norvegicus [7]): 40; Accumulation (Rattus norvegicus [8]): 93; Accumulation (Rattus norvegicus [9]): 78 |
| COc1c(C)ccc2c1-c1cccc3c1[C@@H](C2)NCC3 | 0.0126 |  |  | Ki (D(2) dopamine receptor [10]): 4.71 µM; Ki (D(1A) dopamine receptor [11]): > 5 µM |
| CCCN1CCc2cccc3c2[C@H]1Cc1ccc(C)c(OC)c1-3 | 0.0108 | > 2 | 0.238 |  |
| COc1c(-c2ccco2)ccc2c1-c1cccc3c1[C@@H](C2)N(C)CC3 | 0.995 |  |  | Ki (D(2) dopamine receptor [10]): 0.582 µM; Ki (D(1A) dopamine receptor [11]): 14 µM |
| COc1c(C)ccc2c1-c1cccc3c1[C@@H](C2)N(Cc1ccccc1)CC3 |  |  |  | Ki (D(2) dopamine receptor [10]): > 5 µM; Ki (D(1A) dopamine receptor [11]): > 5 µM |
| CN1CCc2cccc3c2[C@H]1Cc1ccc(-c2ccccc2)c(O)c1-3 | 1.09 | 9.4 | > 1 |  |
| CCCN1CCc2cccc3c2[C@H]1Cc1ccc(C)c(O)c1-3 | 0.0123 | > 2 | 0.249 | Accumulation (Rattus norvegicus [4]): 104; Accumulation (Rattus norvegicus [5]): 104; Accumulation (Rattus norvegicus [6]): 81; Accumulation (Rattus norvegicus [7]): 102; Accumulation (Rattus norvegicus [8]): 116; Accumulation (Rattus norvegicus [9]): 72 |
| CCCN1CCc2cccc3c2[C@H]1Cc1ccc(OS(=O)(=O)C(F)(F)F)c(OC)c1-3 | 3.3 | > 2 | 0.403 |  |
| COc1c(C(C)=O)ccc2c1-c1cccc3c1[C@@H](C2)N(C)CC3 | 0.15 |  |  | Ki (D(2) dopamine receptor [10]): 2.98 µM; Ki (D(1A) dopamine receptor [11]): 4.82 µM |
| CC(=O)c1ccc2c(c1O)-c1cccc3c1[C@@H](C2)N(C)CC3 |  | 4.62 | 2.76 |  |
| CCc1ccc2c(c1OC)-c1cccc3c1[C@@H](C2)N(C)CC3 | 0.0175 | 1.03 | 0.411 |  |
| C=Cc1ccc2c(c1OC)-c1cccc3c1[C@@H](C2)N(C)CC3 | 0.108 |  |  | Ki (D(2) dopamine receptor [10]): 1.75 µM; Ki (D(1A) dopamine receptor [11]): 1.44 µM |
| COc1c(C)ccc2c1-c1cccc3c1[C@@H](C2)N(C)CC3 | 0.0075 | 0.393 | 0.248 |  |
| COc1c(C)ccc2c1-c1cccc3c1[C@@H](C2)N(C(C)C)CC3 | 0.64 | > 5 | > 1 |  |
| Cc1ccc2c(c1O)-c1cccc3c1[C@@H](C2)N(Cc1ccccc1)CC3 | 0.772 | > 5 | > 1 |  |
| COc1c(OS(=O)(=O)C(F)(F)F)ccc2c1-c1cccc3c1[C@@H](C2)N(C)CC3 | 1.62 | > 2 | 1.04 |  |
| Cc1ccc2c(c1O)-c1cccc3c1[C@@H](C2)N(C(C)C)CC3 | 0.241 | > 10 | > 1 |  |
| Cc1ccc2c(c1O)-c1cccc3c1[C@@H](C2)N(C)CC3 |  |  |  | Accumulation (Rattus norvegicus [4]): 70; Accumulation (Rattus norvegicus [5]): 58; Accumulation (Rattus norvegicus [12]): 100; Accumulation (Rattus norvegicus [13]): 90; Accumulation (Rattus norvegicus [6]): 84; Accumulation (Rattus norvegicus [7]): 72 |
